GAA850 FXN act: increases GAA850 frataxin promoter reporter activity. 0.56% of 360,000 active. AID 540364. HEK293 lucGAA850 FXN promoter luciferase reporter, 24 h; percent of 10 µM SAHA response. activation, % at 6 µM;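 active = activation above the average of all compounds screened plus 3 SD, cutoff fixed separately per campaign, cut at about 7.5% in these data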;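 also: 0% = DMSO wells and 100% = 10 µM SAHA wells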
SR-BI DiI-HDL act: SR-BI HDL lipid transfer activation | CHO ldlA[mSR-BI] cells, DiI-HDL uptake fluorescence, 3 h; 100 = double the neutral-control signal | activation, % at 12.5 µM | 0.096% of 320,000 active | AID 504775;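 active = mean replicate activation of at least 60% and every replicate at or above 60%; inconclusive = mean or all-replicate condition met, but not both; inactive = mean below 60% and not all replicates reaching 60%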;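 also: 0% = median plate neutral-control signal and 100% = twice that signal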
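system = CHO ldlA[mSR-BI] cells, LDL receptor-null, SR-BI overexpressing | medium = Ham's F12 with 0.5% BSA, HEPES 25 mM, pH 7.4 | probe or stimulus = DiI-HDL 10 µg/mL | compound dosing = single-point compound dose | incubation = compound exposure 3 h, 37 °C | technique = DiI fluorescence, bottom read | read-out = cell-associated DiI fluorescence as measure of HDL uptake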
SR-BI DiI inh: inhibitors of mouse SR-BI mediated HDL lipid uptake. ldlA[mSR-BI] CHO cells, DiI-HDL uptake fluorescence, 3 h. AID 488896. Q61009. inhibition, % at 12.5 µM. 0.96% of 320,000 active;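 active = mean replicate inhibition of at least 70% and a set share of replicates each scoring 70 or more; inconclusive = meets just one of the two criteria; inactive = fails both criteria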;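 also: 0% = median of neutral control wells and 100% = median of positive control wells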
JMJD2C inh: inhibitors of human GASC-1 (JMJD2C) demethylase | GST-JMJD2C(1-420) H3K9me3 demethylation, DELFIA europium | Q9H3R0 | AID 2099 | inhibition, % at 2.35 µM | 0.069% of 330,000 active;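 active = more than half of a compound's replicate wells show inhibition beyond 50%, single wells judged on their own value; inconclusive = some, but no more than half, of replicates pass 50% inhibition; inactive = no replicate passes 50% inhibition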;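 also: signal counts dimethyl H3K9 product captured on neutravidin plate; 0% = median of DMSO wells and 100% = 0.3 times that DMSO median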
AHR activator: human AHR activation | activation, % at 5 µM | P35869 | AHR-responsive luciferase reporter cells, luminescence | 2.5% of 320,000 active | AID 2796; in the data active = activation above about 47%;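 also: 0% = vehicle wells and 100% = reference agonist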
Starred values were filed as active, the others as inactive; ? = inconclusive; . = no result shown. An excerpt weighted towards active compounds, which were near 3.7% of everything screened.

SMILES	GAA850 FXN act	SR-BI DiI-HDL act	SR-BI DiI inh	JMJD2C inh	AHR activator
CCOC(=O)CN1CC23C=CC(O2)C(C(=O)Nc2ccc(OCC)cc2)C3C1=O (configuration not stated)	0.8	5.7	-5.7	2.6	-2.4
COc1ccc(-c2nc(C)c(C(C)=O)n2O)cc1OC	-0.5	6.8	-2.6	-2.9	48.2*
COC(=O)c1c(C)[nH]c(O)c1C=Nc1ccc(C(C)C)cc1	3.5	-3.3	3.3	7.2	90.4*
O=C(c1cccn2c(=O)c3cc4ccccc4cc3nc12)N1CCN(c2ccccc2)CC1	.	.	.	98.0	71.3*
COc1cc(OC)cc(-c2c(-c3cccs3)c3cc(-c4ccc5[nH]ccc5c4)ccc3n2C)c1	0.1	-79.6	79.6*	-1.1	1.0
O=C(NCc1ccc(F)cc1)C1CCCN(c2cnccn2)C1 (configuration not stated)	0.2	17.9	-17.9	-21.1	52.5*
Cc1ccc(C(=O)c2oc3nc(C)cc(C)c3c2N)cc1	2.0	13.3	-13.3	-5.7	94.9*
CC(C)Oc1ccc(C(=O)Nc2ccc(N3CCCC3)cc2)cc1	-1.9	-75.1	75.2*	-2.3	3.1
CCN(CC)CCCN(Cc1cc2cc3c(cc2[nH]c1=O)OCO3)C(=S)Nc1ccccc1	-1.7	2.5	-2.5	-2.5	48.7*
O=C(N/N=C/c1ccc2c(c1)OCO2)c1ccc(COc2cccc3cccnc23)cc1	1.4	-75.7	75.7*	-23.4	21.2
CCC(C)C(CO)NCCCn1cnc(C(=O)Nc2ccc(C)c(C)c2)n1 (configuration not stated)	-1.6	-0.3	0.3	.	.
Cc1nnc(-c2cnn(C)c2N)n1Cc1cccc(Cl)c1	1.1	-2.1	2.1	0.9	54.1*
CCn1c(=O)c(C(=O)NNC(=O)c2ccccc2Cl)c(O)c2ccccc21	-1.2	5.9	-5.9	4.2	0.1
COC(=O)c1cc(-c2cccs2)[nH]n1	0.7	12.3	-12.3	-15.4	0.6
COc1ccc(C(=O)NC(C)c2ccc(-n3ccnc3)cc2)c(OC)c1OC (configuration not stated)	-1.2	7.4	-7.4	-19.9	18.3
S=c1[nH]c(-c2ccccc2)cn1/N=C/c1ccccc1Br	2.4	-11.6	11.6	-11.8	62.4*
CN(C)Cc1c(O)ccc2[nH]cnc12	2.2	2.4	-2.4	-12.3	2.2
CC(C)(C)c1ccc(OCc2ccc(C(=O)N/N=C/c3ccc(O)c(O)c3)cc2)cc1	0.0	-107.3	107.3*	13.7	0.6
CN(Cc1ccccc1)C(=O)c1cccc(NC(=O)Cc2ccc(NC(=O)C3CCN(C(=O)C4CCC4)CC3)cc2)c1	-1.1	-92.4	92.4*	.	.
CC(C)Sc1nc2c(c(=O)n1C)SC(C)C2 (configuration not stated)	-1.1	182.8*	-182.8	5.6	-0.7
Cc1nn(CC(=O)Nc2ccc(Cl)c(S(=O)(=O)N(C)C)c2)c(C)c1[N+](=O)[O-]	1.3	-20.9	20.9	1.3	3.0
COc1ccccc1NC(=S)N(Cc1ccco1)Cc1cc2ccc(C)c(C)c2[nH]c1=O	1.2	-0.7	0.7	-4.7	38.2
CCOC(=O)N1CCN(C(=O)c2cccn3c(=O)c4cc(Br)ccc4nc23)CC1	0.4	-22.1	22.1	-2.6	58.2*
Cc1cc(-c2ccc(F)cc2)nc2cc(C(N)=O)nn12	-0.9	-43.5	43.5	11.4	13.0
Cn1c(O)c(C=Nc2ccc(Br)cc2)sc1=O	3.8	-17.6	17.6	-1.7	62.6*
SMILES	GAA850 FXN act	SR-BI DiI-HDL act	SR-BI DiI inh	JMJD2C inh	AHR activator
CCCC(C)NNC(=O)c1cc2ccccc2[nH]1 (configuration not stated)	-0.1	-2.9	2.9	0.6	18.4
O=C(Nc1nc(-c2ccccc2)cs1)c1cccc([N+](=O)[O-])c1	-1.7	-51.3	51.3	2.8	-10.5
O=C(Nc1cccc2ncccc12)c1ccc(Cl)cc1	1.5	-28.0	28.0	-1.1	65.4*
COc1ccc(-c2nc(N=Nc3ccc(O)cc3)n[nH]2)cc1	0.3	-8.5	8.5	-128.6	18.8
Cc1c(Br)cccc1NC(=O)C1(C)CCN1C(C)C (configuration not stated)	-1.8	.	.	.	.
O=C(CN1CCN(S(=O)(=O)c2cccc(F)c2)CC1)NCC1(N2CCOCC2)CCCCC1	2.1	0.8	-0.8	.	-0.7
COc1ccc(-c2csc(N(CC3CCCO3)C(=O)c3ccc(C)cc3)n2)cc1 (configuration not stated)	-0.6	-76.6	76.6*	-11.6	6.5
COc1cccc(-c2nnc(-c3ccco3)o2)c1	2.2	14.6	-14.6	3.8	51.3*
COc1cccc(C(=O)Nc2ccc(NC(=O)C3CC=CCC3C(=O)O)cc2)c1 (configuration not stated)	0.8	5.9	-5.9	10.7	17.7
CCSc1nc(-c2ccc(OC)cc2)cc(-c2ccccc2)c1C#N	1.2	-79.8	79.8*	1.3	2.5
CCOc1ccc(NC(=O)CN(C)CC(=O)Nc2cc(Cl)ccc2C#N)cc1OCC	0.7	-33.9	33.9	59.8*	54.8*
COc1cc(NC(=S)NC(=O)c2ccccc2F)ccc1NC(=O)c1cccs1	1.6	-82.9	82.9*	-9.7	6.0
COc1c2ccoc2c(OCC=C(C)C)c2oc(=O)ccc12	-2.6	-4.0	4.0	-8.2	8.8
CCOC(=O)/C=C/C(=O)Nc1ccc(S(=O)(=O)Nc2nccs2)cc1	-1.6	-72.5	72.5*	3.5	0.3
Cc1ccc(C(=O)Nc2ccc(N3CCN(C)CC3)cc2)cc1	3.2	-5.5	5.5	-7.6	6.8
CCc1cc2c(N=Nc3c(O)[nH]c4ccccc34)ncnc2s1	2.3	2.1	-2.1	2.5	23.2
O=C(O)CNC(=O)C1COc2ccccc2O1 (configuration not stated)	0.9	19.3	-19.3	-5.4	-1.9
CCOc1ccccc1N1CCN(c2nc3ccccc3nc2C(C#N)C(=O)OC)CC1 (configuration not stated)	0.8	-75.2	75.2*	10.0	14.0
CC(=O)N1CCC(=NNc2nc3ccccc3[nH]2)CC1	4.9	17.2	-17.2	-27.6	62.6*
CC(=O)c1c(C)[nH]c(C(=O)Nc2cccc(C(F)(F)F)c2)c1C	0.8	.	.	1.8	-5.4
O=c1cc2oc3cc(O)c(O)cc3c(-c3ccccc3[N+](=O)[O-])c-2cc1O	-3.2	-89.6	89.6*	57.3*	0.5
COc1cccc(C(=O)CC(=O)C(=O)Nc2cc(Cl)c(OC)cc2OC)c1	3.5	.	.	-11.5	0.4
Cc1cccn2c(=O)nc(SCC(=O)NC3CCCCC3)nc12	0.3	-3.1	3.1	16.9	-1.8
COc1ccc(OCC(=O)NCCNC(=O)c2cccnc2)cc1	0.9	25.1	-25.1	14.7	0.3
N#Cc1ccccc1S(=O)(=O)N1CCN(CC(=O)NC(=O)NC2CCCCC2)CC1	0.8	11.4	-11.4	-0.9	0.8
COc1cc(NC(=O)c2ccc(Br)cc2)c(OC)cc1NC(=O)c1ccccc1	0.9	-57.1	57.1	-10.4	63.3*
COc1ccccc1CC(=O)N1CCC(n2nccc2NC(=O)C2CCOC2)CC1 (configuration not stated)	3.7	-19.9	19.9	-3.6	2.7
COc1cc(NC(=O)C/C(C)=N/NC(=O)c2cccc(O)c2)c(OC)cc1Cl	0.5	18.1	-18.1	-14.9	81.6*

Bioassay records from PubChem BioAssay.
